Statin myotox sup: protects C2C12 myotubes from simvastatin toxicity. 0.78% of 330,000 active. ATP luminescence, 48 h; scaled: DMSO 0, geranylgeraniol control 100. rescue of ATP level, % at 7.49 µM. AID 602340;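 active means mean ATP rescue above about 67%, or every replicate alone reaching that limit, limit read from the data, passing the limit was not always enough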;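 further: myotubes were challenged with 10 µM simvastatin during compound exposure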
rRNA inh HTS: selective bacterial rRNA inhibition in E. coli | E. coli WT GFP vs humanized-ribosome RFP mutants, fluorescence, 24 h; active compounds read low; DMSO median 0, no signal -100 | GFP signal change (wild-type ribosome), % (no concentration beside the values) | 1.6% of 350,000 active;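 active means significant combined selectivity score with lowered wild-type GFP, culture density cut under 30%, mutant RFP and density less affected; inactive means any of these conditions unmet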
FGF22 binding: binders of recombinant human FGF22 by thermal shift; AID 651658; Q9HCT0; activity (Tm shift, normalised), % at 9.99 µM; SYPRO orange fluorescence; percent of sucrose octasulfate shift, DMSO zero; 1.5% of 340,000 active;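 active means mean Tm shift, scaled 0 neutral to 100 positive control, at about 1.3% or above, every replicate too, limit read from the data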
Target sequence (Q9HCT0 whole entry, looked up): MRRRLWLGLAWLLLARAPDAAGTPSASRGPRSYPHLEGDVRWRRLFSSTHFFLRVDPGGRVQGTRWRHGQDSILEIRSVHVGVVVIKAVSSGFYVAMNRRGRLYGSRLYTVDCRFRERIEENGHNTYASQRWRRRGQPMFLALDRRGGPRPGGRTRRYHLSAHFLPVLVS
FN deposit inh: fibronectin deposition inhibition; AH1F fibroblasts, Alexa488-fibronectin deposition fluorescence, overnight; inhibition, % at 12.6 µM; 0.086% of 350,000 active;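 active means mean inhibition across replicates of 30% or more, regardless of how many single replicates reach that level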;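 further: positive control wells lacked labelled fibronectin entirely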
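material = AH1F fibroblast monolayer depositing Alexa488-labelled fibronectin into matrix | amount = 10000 AH1F cells/well | buffer or medium = DMEM plus 2% serum, read in PBS | incubation = 1 h cell adhesion before compound, then overnight fibronectin incubation | detection = fluorescence at 485 nm excitation, 525 nm emission | evaluation = percent inhibition as loss of matrix-bound fibronectin fluorescence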
SIRT5 inh: sirtuin-5 (human) deacylase inhibition | Purified SirT5, succinyl-peptide AMC, trypsin-coupled fluorescence | inhibition, % at 15 µM | 1.1% of 330,000 active | AID 652115; in the data active means inhibition above about 15%
Target sequence (Q9NXA8 whole entry, looked up): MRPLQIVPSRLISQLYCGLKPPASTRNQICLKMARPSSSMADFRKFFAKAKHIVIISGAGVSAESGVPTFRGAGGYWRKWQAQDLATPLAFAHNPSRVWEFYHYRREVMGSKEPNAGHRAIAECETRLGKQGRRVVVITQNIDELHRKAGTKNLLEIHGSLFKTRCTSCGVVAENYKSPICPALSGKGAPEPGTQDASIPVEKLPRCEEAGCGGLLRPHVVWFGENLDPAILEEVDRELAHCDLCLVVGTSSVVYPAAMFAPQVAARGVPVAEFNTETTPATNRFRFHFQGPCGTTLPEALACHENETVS
E-sel inducer: induces E-selectin expression in human endothelial cells | P16581 | HUVEC E-selectin immunofluorescence imaging; normalized: neutral wells 0, TNF-alpha wells 100 | activation, % at 7.58 µM | 0.37% of 260,000 active;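 active means mean E-selectin-positive cell signal at least 10% of the positive control, reached in at least 60% of replicates, without over 20% cell loss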
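Test system: HUVEC | Signal: Immunofluorescence imaging | Read-out: Percent E-selectin-positive cells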
* marks the source's active call; other numbers are inactive results; · = no result given. Sampled rows, rich in hits. Any-hit rate of the full collection: about 4%.

SMILES	Statin myotox sup	rRNA inh HTS	FGF22 binding	FN deposit inh	SIRT5 inh	E-sel inducer
COc1ccc(N2c3ccccc3CN(Cc3ccccc3)CC2Cc2cc(OC)c(OC)c(OC)c2)cc1 (stereo not given)	-10	-5	44*	-2	·	0
CC(C)(Sc1ccc(CCN(CCCCC2CCCCC2)C(=O)NC2CCCCC2)cc1)C(=O)O	12	-5	0	-9	26*	1
C/C=C/c1cnc2c(c1)C(=O)N([C@H](C)CO)C[C@@H](C)[C@@H](CN(C)C(=O)NC1CCCC1)O2	1	4	0	7	-8	0
ONC=Nc1cccc2nonc12	146*	·	·	·	·	·
COCC(=O)Nc1ccc2c(c1)C(=O)N(C)[C@@H]1CC[C@@H](CC(=O)N3CCc4ccccc4C3)O[C@H]1CO2	11	0	0	-7	0	0
CCOc1ccc(NC(=O)CN(C)C(=O)c2cccc3ccccc23)cc1OCC	10	-2	0	1	7	0
Cc1ccc(-c2ccc(C3[C@@H]4CN(Cc5cccc(F)c5)C[C@H]3N4)cc2)cc1 (stereo not given in full)	·	-55	·	10	5	1
CCN1[C@@H]2Cn3c(ccc(-c4ccccc4OC)c3=O)[C@H]1[C@@H](C(=O)NCc1ccccn1)[C@@H]2CO	-2	2	0	0	2	0
C[C@@H]1CN([C@H](C)CO)C(=O)c2cc(C3=CCCC3)cnc2O[C@@H]1CN(C)C(=O)Nc1ccccc1	47	-1	0	·	-9	59*
Cc1cc(Br)cn2c(Cc3cccc(F)c3)c(-c3ccc(C#N)cc3)nc12	·	-24	0	30*	-1	0
Cc1ccc(S(=O)(=O)N(C)C[C@@H]2OCCCC[C@@H](C)Oc3ccc(NC(=O)Nc4ccc(C(F)(F)F)cc4)cc3C(=O)N([C@H](C)CO)C[C@@H]2C)cc1	·	5	0	-1	·	·
C[C@@H]1CN([C@H](C)CO)C(=O)Cc2cc(NS(=O)(=O)c3ccccc3)ccc2O[C@H]1CN(C)Cc1ccc(-c2ccccc2)cc1	57	2	0	·	15*	0
CCOc1cc(CNCc2cccs2)cc(Br)c1OC	97*	·	·	·	·	·
CC(C)NC(=O)Nc1ccc2c(c1)C(=O)N([C@H](C)CO)C[C@@H](C)[C@H](CN(C)Cc1ccc(Oc3ccccc3)cc1)O2	-7	4	0	18	0	0
CC(C)(C)S(=O)N1Cc2cc(=O)n(Cc3ccccc3)c(CCO)c2[C@H]1CCO (stereo not given in full)	3	2	0	11	26*	0
C=CCN(Cc1nc(-c2ccc(OC)cc2)no1)C(=O)c1ccc2c(c1)OCO2	4	-11	0	-1	17*	1
CCCCNC(=NCc1cccc(C(F)(F)F)c1)Nc1ccccc1	-9	0	0	8	20*	·
O=C1CSC(=Nc2ccc(Cl)cc2)N1Cc1ccco1	1	-26	0	2	11	·
C[C@@H]1CN([C@@H](C)CO)S(=O)(=O)c2ccc(-c3cncnc3)cc2O[C@@H]1CN(C)C(=O)c1ccc2c(c1)OCO2	7	1	0	-4	-3	0
COc1ccc(S(=O)(=O)N(C)C[C@@H]2OCCCC[C@@H](C)Oc3ccc(NC(=O)Nc4cccc5ccccc45)cc3C(=O)N([C@@H](C)CO)C[C@H]2C)cc1	·	-4	1.3*	·	3	0
COCC#Cc1cnc2c(c1)C(=O)N([C@H](C)CO)C[C@H](C)[C@H](CN(C)S(=O)(=O)c1ccccc1)O2	-2	6	0	-2	-5	0
Cc1[nH][nH]c(=O)c1C=NCc1ccc(Cl)cc1	-3	8	43*	-8	1	·
COc1ccc(CCNC(=O)c2ccc(COc3ccccc3OC)o2)cc1	21	-8	0	-3	-3	·
O=C(O)CN1C(=O)NC2(CCc3ccccc32)C1=O (stereo not given)	-4	9	0	-2	·	0
COc1ccc(CN(C)C[C@H]2Oc3ccc(NS(=O)(=O)c4ccc(OC)cc4)cc3CC(=O)N([C@H](C)CO)C[C@@H]2C)cc1	·	-2	·	·	5	0
SMILES	Statin myotox sup	rRNA inh HTS	FGF22 binding	FN deposit inh	SIRT5 inh	E-sel inducer
O=C(Nc1cccc(Br)c1)c1ccc(CN2CCc3ccccc3C2)cc1	-30	3	0	5	-32	0
O=[N+]([O-])c1ccc(N/N=C/c2ccccc2)c(F)c1	·	-14	0	-10	-2	·
CCSc1nc2ccccc2c(=O)n1Cc1ccc(F)cc1	·	-19*	44*	4	-5	0
COc1ccc(S(=O)(=O)N2CCOC2CNC(=O)C(=O)NCCc2c[nH]c3ccccc23)cc1C (stereo not given)	5	-15*	0	1	-1	0
Cc1nc([N+](=O)[O-])c(C(=O)OCc2ccccc2)n1C	-2	3	0	·	0	·
C=CCn1c(SCC(=O)c2ccc(O)c(O)c2)nnc1-c1ccc(C)cc1	12	-1	0	-14	44*	0
Cc1cc(SCC(=O)OCC(=O)N(C)C2CCS(=O)(=O)C2)c(C)cc1Br (stereo not given)	1	-17	0	6	19*	2
Clc1cccc(Cc2c(-c3cccc(Cl)c3)nc3ccc(Br)cn23)c1	-2	-23*	1	3	·	-1
Cc1ccsc1C1Nc2ccc3ncccc3c2C2=C1C(=O)CCC2 (stereo not given)	79*	-4	·	·	3	·
C/C(=N\N1CCN(Cc2ccc(Cl)cc2)CC1)c1ccc(F)cc1	·	-18*	0	-5	-5	0
O=C(c1ccccc1)c1ccncc1	8	·	·	1	·	·
COC(=O)c1ccc(CSc2nc(N3CCOCC3)c3c(c2C#N)CC(C)(C)OC3)o1	81*	·	·	·	·	·
COc1ccc(NC(=O)COc2nc3ccccc3nc2N2CCOCC2)c(OC)c1	·	10	43*	1	-1	·
COc1ccc(NC(=O)Nc2ccc3c(c2)CC(=O)N([C@@H](C)CO)C[C@@H](C)[C@H](CN(C)C(=O)Nc2ccc(F)cc2)O3)cc1	5	-1	0	·	1	2
Cc1nn(C)cc1CN(C)C(=O)c1ccc(OC2CCN(Cc3ccccn3)CC2)cc1	0	1	0	12	-1	·
O=C(COC(=O)c1cccnc1Cl)Nc1ccccc1OC(F)F	0	-3	0	-2	-1	4
CCCNC(=O)N1[C@@H]2CN(C(=O)C3CC3)c3ccccc3[C@@H]2[C@@H]1CO	13	5	0	-2	11	0
CC(NC(=O)COC(=O)/C=C/c1ccc(Cl)cc1)c1ccccc1 (stereo not given)	-3	7	44*	-18	-1	·
CNC[C@H]1Oc2c(NC(=O)CCC(F)(F)F)cccc2C(=O)N([C@H](C)CO)C[C@@H]1C	·	3	·	1	·	·
O=C1C=C(c2ccc(-c3ccccc3)cc2)C[C@@H](c2ccc(F)cc2)C1	10	2	0	-7	·	1
Cc1ccsc1/C=C1\CCC(C2CCCC2)C1=O (stereo not given)	-5	-23*	0	-3	-1	·

Assay outcomes from PubChem BioAssay.
